ChEMBL document CHEMBL3875155, “New (arylalkyl)azole derivatives showing anticonvulsant effects could have VGSC and/or GABAAR affinity according to molecular modeling studies” (Eur J Med Chem, 2016)
Calls of active or inactive are those of the source.

Experiments:
Mus musculus [1] = assay: Anticonvulsant activity in Swiss albino mouse assessed as protection against maximal electroshock-induced seizures at 300 mg/kg, ip after 4 hrs; assay type: functional, organism-based
Method in brief: (§1)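 Compound suspended in PEG 400 and given i.p. at 30, 100 or 300 mg/kg, 0.5 or 4 h before testing. Saline (0.9%) applied to the corneas, then 60 Hz alternating current for 0.2 s through corneal electrodes. A mouse counts as protected if hind limb tonic extension stays under 90°. PEG-only placebo mice serve as negative control. Scored as number protected/number tested.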

Mus musculus [2] = assay: Neurotoxicity in Swiss albino mouse at 30 mg/kg, ip after 4 hrs by rotarod test; assay type: toxicity, organism-based; details: in vivo
Method in brief: (§2)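 Rotarod turning at 6 rpm, run after i.p. dosing of PEG 400 suspension (30, 100 or 300 mg/kg; 0.5 or 4 h). Falling off three times within 1 min marks a mouse as neurotoxic. Placebo (PEG) mice serve as control. Scored as number failing/number tested.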

Mus musculus [3] = assay: Neurotoxicity in Swiss albino mouse at 100 mg/kg, ip after 4 hrs by rotarod test; assay type: toxicity, organism-based; details: in vivo; method in brief: as §2
Mus musculus [4] = assay: Neurotoxicity in Swiss albino mouse at 100 mg/kg, ip after 0.5 hrs by rotarod test; assay type: toxicity, organism-based; details: in vivo; method in brief: as §2
Mus musculus [5] = assay: Neurotoxicity in Swiss albino mouse at 300 mg/kg, ip after 4 hrs by rotarod test; assay type: toxicity, organism-based; details: in vivo; method in brief: as §2
Mus musculus [6] = assay: Neurotoxicity in Swiss albino mouse at 300 mg/kg, ip after 0.5 hrs by rotarod test; assay type: toxicity, organism-based; details: in vivo; method in brief: as §2
Mus musculus [7] = assay: Neurotoxicity in Swiss albino mouse at 30 mg/kg, ip after 0.5 hrs by rotarod test; assay type: toxicity, organism-based; details: in vivo; method in brief: as §2
Mus musculus [8] = assay: Anticonvulsant activity in Swiss albino mouse assessed as protection against maximal electroshock-induced seizures at 100 mg/kg, ip after 0.5 hrs; assay type: functional, organism-based; method in brief: as §1
Mus musculus [9] = assay: Anticonvulsant activity in Swiss albino mouse assessed as protection against maximal electroshock-induced seizures at 30 mg/kg, ip after 0.5 hrs; assay type: functional, organism-based; method in brief: as §1
Mus musculus [10] = assay: Anticonvulsant activity in Swiss albino mouse assessed as protection against maximal electroshock-induced seizures at 100 mg/kg, ip after 4 hrs; assay type: functional, organism-based; method in brief: as §1
Mus musculus [11] = assay: Anticonvulsant activity in Swiss albino mouse assessed as protection against maximal electroshock-induced seizures at 30 mg/kg, ip after 4 hrs; assay type: functional, organism-based; method in brief: as §1
Mus musculus [12] = assay: Anticonvulsant activity in Swiss albino mouse assessed as protection against maximal electroshock-induced seizures at 300 mg/kg, ip after 0.5 hrs; assay type: functional, organism-based; method in brief: as §1
Mus musculus [13] = assay: Anticonvulsant activity in Swiss albino mouse assessed as protection against subcutaneously injected metrazol induced seizures at 300 mg/kg, ip after 4 hrs; assay type: functional, organism-based
Method in brief: (§3)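 Test compounds were given i.p. as PEG 400 suspensions at 30, 100 or 300 mg/kg, 0.5 or 4 h ahead. Metrazol 85 mg/kg is injected s.c. in the neck midline, and mice are watched for 30 min. A mouse counts as protected if it has no clonic spasm episode (about 3–5 s) of the limbs, jaws or vibrissae. PEG placebo serves as negative control. Scored as number protected/number tested.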

Mus musculus [14] = assay: Anticonvulsant activity in Swiss albino mouse assessed as protection against subcutaneously injected metrazol induced seizures at 300 mg/kg, ip after 0.5 hrs; assay type: functional, organism-based; method in brief: as §3
Mus musculus [15] = assay: Anticonvulsant activity in Swiss albino mouse assessed as protection against subcutaneously injected metrazol induced seizures at 100 mg/kg, ip after 4 hrs; assay type: functional, organism-based; method in brief: as §3
Mus musculus [16] = assay: Anticonvulsant activity in Swiss albino mouse assessed as protection against subcutaneously injected metrazol induced seizures at 30 mg/kg, ip after 4 hrs; assay type: functional, organism-based; method in brief: as §3

Measured: Activity

CCCC(=O)O/N=C(\Cn1cncn1)c1ccc2ccccc2c1
active: Mus musculus [1]
Non-Toxic: Mus musculus [2] | Mus musculus [3] | Mus musculus [4] | Mus musculus [5] | Mus musculus [6] | Mus musculus [7]

O=C1NC(=O)C(c2ccccc2)(c2ccccc2)N1 [PHENYTOIN]
active: Mus musculus [1] | Mus musculus [8] | Mus musculus [9] | Mus musculus [10] | Mus musculus [11] | Mus musculus [12]
Toxic: Mus musculus [3] | Mus musculus [5] | Mus musculus [6]
Non-Toxic: Mus musculus [2] | Mus musculus [4] | Mus musculus [7]

O=C(/C=C/c1ccccc1)O/N=C(\Cn1cncn1)c1ccc2ccccc2c1
Non-Toxic: Mus musculus [2] | Mus musculus [3] | Mus musculus [4] | Mus musculus [5] | Mus musculus [6] | Mus musculus [7]

CCCC(C)C(=O)O/N=C(\Cn1cncn1)c1ccc2ccccc2c1.Cl (configuration not stated)
Non-Toxic: Mus musculus [2] | Mus musculus [3] | Mus musculus [4] | Mus musculus [5] | Mus musculus [6] | Mus musculus [7]
active: Mus musculus [12]

CCC(C)CC(=O)O/N=C(\Cn1cncn1)c1ccc2ccccc2c1.Cl (configuration not stated)
active: Mus musculus [1] | Mus musculus [8] | Mus musculus [13]
Non-Toxic: Mus musculus [2] | Mus musculus [3] | Mus musculus [4] | Mus musculus [5] | Mus musculus [6] | Mus musculus [7]

Cl.O=C(Cc1ccccc1)O/N=C(\Cn1cncn1)c1ccc2ccccc2c1
Non-Toxic: Mus musculus [2] | Mus musculus [3] | Mus musculus [4] | Mus musculus [5] | Mus musculus [6] | Mus musculus [7]

CCC(C)C(=O)O/N=C(\Cn1cncn1)c1ccc2ccccc2c1 (configuration not stated)
active: Mus musculus [8] | Mus musculus [12] | Mus musculus [13]
Non-Toxic: Mus musculus [2] | Mus musculus [3] | Mus musculus [4] | Mus musculus [5] | Mus musculus [6] | Mus musculus [7]

NC(=O)N1c2ccccc2C=Cc2ccccc21 [CARBAMAZEPINE]
active: Mus musculus [14] | Mus musculus [1] | Mus musculus [8] | Mus musculus [9] | Mus musculus [10] | Mus musculus [12] | Mus musculus [15] | Mus musculus [13]
Toxic: Mus musculus [6]
Non-Toxic: Mus musculus [2] | Mus musculus [3] | Mus musculus [4] | Mus musculus [5] | Mus musculus [7]

CC(C)CCC(=O)O/N=C(\Cn1cncn1)c1ccc2ccccc2c1.Cl
Non-Toxic: Mus musculus [2] | Mus musculus [3] | Mus musculus [4] | Mus musculus [5] | Mus musculus [6] | Mus musculus [7]
active: Mus musculus [8] | Mus musculus [12] | Mus musculus [13]

CCCCC(=O)O/N=C(\Cn1cncn1)c1ccc2ccccc2c1.Cl
active: Mus musculus [12]
Non-Toxic: Mus musculus [2] | Mus musculus [3] | Mus musculus [4] | Mus musculus [5] | Mus musculus [6] | Mus musculus [7]

CC(C)(C)C(=O)O/N=C(\Cn1cncn1)c1ccc2ccccc2c1
Non-Toxic: Mus musculus [2] | Mus musculus [3] | Mus musculus [4] | Mus musculus [5] | Mus musculus [6] | Mus musculus [7]

CCCC(CCC)C(=O)O/N=C(\Cn1cncn1)c1ccc2ccccc2c1.Cl
Non-Toxic: Mus musculus [2] | Mus musculus [3] | Mus musculus [4] | Mus musculus [5] | Mus musculus [6] | Mus musculus [7]
active: Mus musculus [1] | Mus musculus [13]

CC(C)C(=O)O/N=C(\Cn1cncn1)c1ccc2ccccc2c1.Cl
Non-Toxic: Mus musculus [2] | Mus musculus [3] | Mus musculus [4] | Mus musculus [5] | Mus musculus [6] | Mus musculus [7]
active: Mus musculus [1]

CCC(=O)O/N=C(\Cn1cncn1)c1ccc2ccccc2c1.Cl
Non-Toxic: Mus musculus [2] | Mus musculus [3] | Mus musculus [4] | Mus musculus [5] | Mus musculus [6] | Mus musculus [7]

O=C(O/N=C(\Cn1cncn1)c1ccc2ccccc2c1)C1CCCCC1
active: Mus musculus [12]
Non-Toxic: Mus musculus [2] | Mus musculus [3] | Mus musculus [4] | Mus musculus [5] | Mus musculus [6] | Mus musculus [7]

CC(C)CC(=O)O/N=C(\Cn1cncn1)c1ccc2ccccc2c1.Cl
Non-Toxic: Mus musculus [2] | Mus musculus [3] | Mus musculus [4] | Mus musculus [5] | Mus musculus [6] | Mus musculus [7]
active: Mus musculus [14] | Mus musculus [10] | Mus musculus [16] | Mus musculus [12] | Mus musculus [15] | Mus musculus [13]
